In the library only some 8.9% were active in any assay of this set; here they are far more common.
Dynein cargo inh: inhibitors of GR-EGFP nuclear translocation, primary screen, dynein cargo transport inhibitor project, imaging, high-content, 3617.4 mouse cells | test concentration mostly 20 µM; stimulated with dexamethasone, 1 µM; hits give low values | z-score, hits read low | hit rate 0.47% among 220,000;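 active = plate z-score of nuclear minus cytoplasmic receptor signal below a set negative limit, without overly bright fluorescence or cell loss, cut at about -3.5 in these data, passing the limit was not always enough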;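 note: z-score of nuclear minus cytoplasmic ring GR-EGFP intensity difference per well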
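Also added: dexamethasone, 1.0 µM final. Medium: tet-free, stripped-serum medium. Detection: fixed, Hoechst-stained cells imaged at 10x for EGFP. Read-out: nuclear-to-cytoplasmic GR-EGFP distribution per well. Times: induction 48 h, compound 1 h, agonist 30 min.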
MT stabilize HCS: microtubule stabilizers in HeLa cells, primary screen, imaging, high-content imaging. HeLa tubulin immunostaining HCS, 24 h; share of cells brighter than vehicle mean+2SD. % tubulin-high responders, % at 10 µM. hit rate 0.83% among 200,000;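 active = plate Z-score above 3 for both tubulin-high and condensed-nucleus cell shares, with cell loss under 80%, at 10 µM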;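 note: anti alpha tubulin signal scored within the nucleus-defined area of each cell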
L major viab: Leishmania major promastigote growth inhibition, primary screen | Leishmania major promastigotes, resazurin fluorescence viability | inhibition, % at 10 µM | hit rate 9% among 200,000; in the data active = inhibition above about 50%;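 note: promastigotes grown with compound for 44 hours at 28 °C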
b-catenin transl: modulators of beta-catenin nuclear translocation, primary screen, imaging, HeLa cells, immunofluorescence, high-content; nuclear translocation activity, % at 5 µM; hit rate 0.3% among 190,000;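 active = nuclear translocation activity above 50% at 5 µM, with a well cell count of 50 or more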;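 note: per-cell ratio of nuclear to cytoplasmic median beta-catenin stain intensity; plate controls were DMSO negative control for no effect and GSK-3 inhibitor IX positive control for full effect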
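assay system = human HeLa cells, endogenous beta-catenin | times = compound treatment 24 h, 37°C, 5% CO2 | detection = Anti-beta-catenin immunofluorescence on PFA-fixed, Triton-permeabilized cells, DAPI nuclei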
HSV replic up: enhancers of HSV replication in host cells, fold increase, host cell viability | HSV replication augmentation in cells | maximum fold increase | hit rate 0.005% among 220,000 | AID 1956, 2009; in the data active = maximum fold increase above about 1.5; tested in PC3 cells
An asterisk follows results filed as active; i = inactive; · = no result given.

SMILES	Dynein cargo inh	MT stabilize HCS	L major viab	b-catenin transl	HSV replic up
COc1ccc(NS(=O)(=O)c2cccc(Cl)c2)cc1S(=O)(=O)N1CCCCC1	-0.91	2	59*	-2	i
COCC1CCCCN1Cc1cn(-c2ccccc2)nc1-c1ccc2c(c1)OCO2 (stereo unspecified)	2.4	3	31	0	i
O=C(/C=C/c1ccccc1)NC(NC(=S)Nc1ccc(Cl)cc1Cl)C(Cl)(Cl)Cl (stereo unspecified)	-0.82	5	59*	-1	i
COC(=O)c1sccc1-n1cccc1C(=O)C(=O)Nc1ccc(F)cc1	0.66	3	-2	1	i
CC(=O)Nc1cccc(/C(C)=N/NC(=O)c2cc(-c3ccncc3)nc3ccccc23)c1	-0.26	·	·	2	i
COc1ccc(-c2noc(CCC(=O)NCCCN3CCC(Cc4ccccc4)CC3)n2)cc1	7.4	5	100*	·	i
COc1cc(CNCCN2CCOCC2)ccc1OCc1cccc(Cl)c1	0.3	2	95*	0	i
COc1ccc(/C=N/N=C2/NC(=O)CC(C(=O)O)S2)cc1 (stereo unspecified)	0.33	2	58*	-1	i
CCc1cccc(C)c1NC(=O)CO/N=C(\C)c1cc2ccccc2o1	-0.048	2	70*	·	i
CCCn1c(SCC(=O)N2c3ccccc3Sc3ccccc32)nc2c1c(=O)n(C)c(=O)n2C	-0.34	6	62*	-2	i
CCOc1ccc(C(=O)Nc2ccc(-c3nc4ccccc4[nH]3)cc2)cc1[N+](=O)[O-]	-0.089	5	-3	·	i
COC(=O)c1[nH]c2ccc(Br)cc2c1NC(=O)CN1CCN(C2CCCCC2)CC1	-3.2	16	101*	·	i
O=C(Cn1cnc2sc(-c3ccccc3)cc2c1=O)NCc1ccccc1	0.26	36*	-4	·	i
CC(C)=CC(=O)Nc1nnc(-c2cccnc2)s1	-0.41	6	1	-2	i
CC(C)c1ccc2[nH]c(O)c(N=NC(=O)c3cccc(S(=O)(=O)N4CCCCC4)c3)c2c1	-0.84	3	99*	0	i
CCOC(=O)N1CCN(C(=O)c2ccc(NS(=O)(=O)c3ccc(F)cc3)cc2)CC1	0.061	3	-1	-5	i
O=C(Nc1cccc([N+](=O)[O-])c1)C12CC3CC(C1)CC(n1cnc([N+](=O)[O-])n1)(C3)C2	-0.34	3	76*	-1	i
CC(C)NC(=O)Cn1c(=O)c2c(ncn2Cc2ccccc2)n(Cc2ccccc2)c1=O	0.24	2	-16	0	i
CCC(Sc1nc2ccccc2o1)C(=O)Nc1nnc(C)s1 (stereo unspecified)	1.8	4	55*	-1	i
Cc1cc(C)n2[nH]c(=O)c(N=Nc3cccc(C(F)(F)F)c3)c2n1	1.8	2	-9	2	i
CCc1ccc(NC(=S)N(CCN2CCCCC2)Cc2ccco2)cc1	0.27	2	95*	1	i
COc1cc(OC)cc(C(=O)N[C@H](C(=O)OCC(=O)Nc2ccc(C(N)=O)cc2)C(C)C)c1	2	2	56*	·	i
Clc1ccc(-c2nc(NCCCN3CCOCC3)c3ccccc3n2)cc1	0.91	·	·	0	i
CCCS(=O)(=O)N1CCCC(C(=O)NCCCOC(C)C)C1 (stereo unspecified)	2	4	-2	1	i
COc1ccc(NC(=O)c2cc(-c3ccccc3)nc3c2c(C)nn3-c2ccccc2)c(OC)c1	0.095	3	84*	-6	i
SMILES	Dynein cargo inh	MT stabilize HCS	L major viab	b-catenin transl	HSV replic up
CC(C)Oc1cccc(C(=O)C2CCCN(Cc3cnn(C(C)C)c3)C2)c1 (stereo unspecified)	0.27	3	85*	-1	i
COc1cc2c(cc1N/C=C(\C#N)c1nc(-c3ccc(F)cc3)cs1)oc1ccccc12	-0.036	·	·	0	i
CCn1c(SCC(=O)Nc2ccccc2OC)nnc1-c1cnccn1	-0.69	8	5	-9	i
O=C(Nc1nc(-c2ccco2)c(-c2ccco2)s1)C1CCC1	-0.47	2	86*	·	i
COc1ccc(OCC(=O)Nc2ccccc2-c2ccccc2)cc1	1.7	34*	30	1	i
Cc1nn(CC(O)c2ccccc2)c(C)c1Br (stereo unspecified)	-0.5	2	-1	·	i
CCC(C)(C)n1nnnc1C(c1ccc(C)cc1)N1CCN(Cc2ccc3c(c2)OCO3)CC1 (stereo unspecified)	-0.41	4	81*	0	i
O=c1ccc2ccc(Oc3ccc([N+](=O)[O-])cc3[N+](=O)[O-])cc2o1	-2.8	8	48	5	i
Cc1nn2c3c(cnc2c1-c1ccccc1)C(=O)CCC3	-0.51	2	-1	2	i
COc1ccc(-c2ccc(SCC(=O)c3ccccc3)nn2)cc1OC	-0.3	4	61*	0	i
CCOc1ccc(C2CC(c3cccc(C)c3)n3nc(N)nc3N2)cc1 (stereo unspecified)	-0.55	2	14	-3	i
COc1ccc(OC)c(NC(=O)CCCN2C(=S)NC(C)(C)CC2C)c1 (stereo unspecified)	1.4	2	70*	1	i
OC(COc1ccc2ccccc2c1Br)Cn1ccnc1 (stereo unspecified)	0.19	4	98*	3	i
Cc1cc(Cl)ccc1OCC(=O)NCCOc1nc(N2CCOCC2)nc(N2CCOCC2)n1	-0.44	2	-4	-3	i
S=C1NCCNC(=S)NCCOCCN1	-1	3	4	-1	i
CCOC(=O)c1ccc(-n2c(CN3CCC(C(N)=O)CC3)nc3ccc([N+](=O)[O-])cc3c2=O)cc1	-0.32	2	6	2	i
CC(=O)Nc1ccc(S(=O)(=O)n2cnc3cc(C)c(C)cc32)cc1	-0.74	3	67*	1	·
CCCCCC(=O)N/N=C(\C)c1ccccn1	-0.34	2	93*	2	i
COC(=O)c1ccc(Oc2cc(C)nc(NCc3ccccc3)n2)cc1	-0.039	5	13	-7	i
O=C(COC(=O)CNC(=O)c1ccccc1)Nc1nc(-c2ccccc2)cs1	-0.76	3	-3	0	i
COC(=O)c1[nH]c(C)c(/C(O)=C2\C(=O)C(=O)N(CCN(C)C)C2c2cc(OC)ccc2OC)c1C (stereo unspecified)	-0.44	2	-7	-2	i
CCOC(=O)c1[nH]c2ccc(Cl)cc2c1-c1ccccc1	0.71	5	-3	-2	i
COc1ccc(C2CCN(CC(=O)N(C)C)CC2O)cc1 (stereo unspecified)	-0.51	5	-5	-2	i
Oc1c(C=Nc2ccccc2)sc2ccccc12	-0.39	3	0	2	i
Cc1cc(C(=O)N/N=C/c2cc(Br)ccc2OC(=O)c2ccccc2Cl)n[nH]1	-0.49	1	98*	3	i

Screening results (PubChem BioAssay)
